Laboratory results published in ChEMBL document CHEMBL1165950, “Design and synthesis of new potent anticancer pyrazoles with high FLT3 kinase inhibitory selectivity” (Bioorg Med Chem, 2010).

Legend:
Format in all cases: functional
[1] = tested on: CAKI-1; assay: Cytotoxicity against human Caki1 cells assessed as cell growth at 0.001 uM after 48 hrs by sulforhodamine B assay; details: CAKI-1, 48 h, read-out: Activity
[2] = tested on: SNB-19; assay: Cytotoxicity against human SNB19 cells assessed as cell growth at 0.01 uM after 48 hrs by sulforhodamine B assay; details: SNB-19, 48 h, read-out: Activity
[3] = tested on: MDA-MB-468; assay: Growth inhibition of human MDA-MB-468 cells after 48 hrs by sulforhodamine B assay; details: MDA-MB-468, 48 h
In short: (§1)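 NCI 60-cell screen, five-dose mode. Cells grown in RPMI 1640 with 5% FBS and 2 mM L-glutamine and plated at 5000-40,000 cells/well according to doubling time. After 24 h preincubation, a Tz plate was TCA-fixed. Five concentrations (10-fold or 1/2 log dilutions) were applied for 48 h at 37 °C. SRB staining read at 515 nm. IC50 taken from [(Ti-Tz)/(C-Tz)]×100 = 50.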

[4] = Growth inhibition of human […] cells after 48 hrs by sulforhodamine B assay; details: for CC50: read-out: LC50 (the source's name); in short: as §1
[5] = tested on: NCI-H522; assay: Cytotoxicity against human NCI-H522 cells assessed as cell growth at 10 uM after 48 hrs by sulforhodamine B assay; details: NCI-H522, 48 h, read-out: Activity
[6] = tested on: K562; assay: Cytotoxicity against human K562 cells assessed as cell growth at 0.001 uM after 48 hrs by sulforhodamine B assay; details: K562, 48 h, read-out: Activity
[7] = tested on: SK-MEL-28; assay: Cytotoxicity against human SK-MEL-28 cells assessed as cell growth at 10 uM; details: read-out: Activity
In short: (§2)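 NCI-60 screen: cells grown in RPMI 1640 with 5% FBS and 2 mM L-glutamine, plated at 5000–40,000 cells/well according to doubling time, and preincubated 24 h at 37 °C, 5% CO2. The single 10 µM dose (DMSO stock) was added, then incubated 48 h. Cells were TCA-fixed and stained with 0.4% SRB, read at 515 nm, and growth % calculated against time-zero and control plates.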

[8] = tested on: PC-3; assay: Cytotoxicity against human PC3 cells assessed as cell growth at 100 nM after 48 hrs by sulforhodamine B assay; details: PC-3, 48 h, read-out: Activity
[9] = tested on: OVCAR-5; assay: Growth inhibition of human OVCAR5 cells after 48 hrs by sulforhodamine B assay; details: OVCAR-5, 48 h; for CC50: read-out: LC50 (the source's name); in short: as §1
[10] = tested on: COLO 205; assay: Cytotoxicity against human COLO205 cells assessed as cell growth at 0.001 uM after 48 hrs by sulforhodamine B assay; details: COLO 205, 48 h, read-out: Activity
In short: (§3)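 NCI-60 five-dose screen. Cells were grown in RPMI 1640 with 5% FBS and 2 mM L-glutamine, plated at 5000–40,000 cells/well and preincubated for 24 h. Time-zero plates were TCA-fixed. DMSO-solubilized drug was added at five concentrations (10-fold or ½-log serial dilutions) for 48 h at 37 °C, 5% CO2. Cells were TCA-fixed, stained with 0.4% SRB and read at 515 nm. Percent growth used time-zero, control and test absorbances.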

[11] = tested on: U-251; assay: Cytotoxicity against human U251 cells assessed as cell growth at 100 nM after 48 hrs by sulforhodamine B assay; details: U-251, 48 h, read-out: Activity
[12] = tested on: SF-268; assay: Growth inhibition of human SF268 cells after 48 hrs by sulforhodamine B assay; details: SF-268, 48 h; for CC50: read-out: LC50 (the source's name); in short: as §1
[13] = tested on: BT-549; assay: Cytotoxicity against human BT549 cells assessed as cell growth at 10 uM after 48 hrs by sulforhodamine B assay; details: BT-549, 48 h, read-out: Activity; in short: as §3
[14] = tested on: IGROV-1; assay: Cytotoxicity against human IGROV1 cells assessed as cell growth at 10 uM; details: read-out: Activity
In short: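 Single-dose NCI-60 screen at 10 µM. Cells were grown in RPMI 1640 with 5% FBS and 2 mM L-glutamine, then treated for 48 h at 37 °C. Protein was measured by SRB staining with absorbance at 515 nm. Percentage growth was recorded, and inhibition percentage was calculated as 100 minus growth percentage.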

[15] = tested on: CCRF-CEM; assay: Cytotoxicity against human CCRF-CEM cells assessed as cell growth at 1 uM after 48 hrs by sulforhodamine B assay; details: read-out: Activity; in short: as §3
[16] = tested on: 786-0; assay: Cytotoxicity against human 786-0 cells assessed as cell growth at 0.01 uM after 48 hrs by sulforhodamine B assay; details: 786-0, 48 h, read-out: Activity; in short: as §3
[17] = tested on: SK-MEL-2; assay: Cytotoxicity against human SK-MEL-2 cells assessed as cell growth at 10 uM; details: read-out: Activity; in short: as §2
[18] = tested on: OVCAR-3; assay: Cytotoxicity against human OVCAR-3 cells assessed as cell growth at 0.001 uM after 48 hrs by sulforhodamine B assay; details: OVCAR-3, 48 h, read-out: Activity
[19] = tested on: SK-MEL-5; assay: Cytotoxicity against human SK-MEL-5 cells assessed as cell growth at 10 uM after 48 hrs by sulforhodamine B assay; details: SK-MEL-5, 48 h, read-out: Activity
[20] = tested on: UO-31; assay: Growth inhibition of human UO31 cells after 48 hrs by sulforhodamine B assay; details: UO-31, 48 h; for CC50: read-out: LC50 (the source's name); in short: as §1
[21] = tested on: SN12C; assay: Cytotoxicity against human SN12C cells assessed as cell growth at 100 nM after 48 hrs by sulforhodamine B assay; details: read-out: Activity
[22] = tested on: IGROV-1; assay: Cytotoxicity against human IGROV1 cells assessed as cell growth at 1 uM after 48 hrs by sulforhodamine B assay; details: IGROV-1, 48 h, read-out: Activity
[23] = tested on: M14; assay: Growth inhibition of human M14 cells after 48 hrs by sulforhodamine B assay; details: M14, 48 h; for CC50: read-out: LC50 (the source's name); in short: as §1
[24] = tested on: CCRF-CEM; assay: Cytotoxicity against human CCRF-CEM cells assessed as cell growth at 10 uM after 48 hrs by sulforhodamine B assay; details: read-out: Activity; in short: as §3
[25] = tested on: KM12; assay: Cytotoxicity against human KM12 cells assessed as cell growth at 0.01 uM after 48 hrs by sulforhodamine B assay; details: KM12, 48 h, read-out: Activity
[26] = tested on: HT-29; assay: Cytotoxicity against human HT-29 cells assessed as cell growth at 100 nM after 48 hrs by sulforhodamine B assay; details: HT-29, 48 h, read-out: Activity
[27] = tested on: Malme-3M; assay: Cytotoxicity against human MALME-3M cells assessed as cell growth at 10 uM after 48 hrs by sulforhodamine B assay; details: read-out: Activity
[28] = tested on: SN12C; assay: Cytotoxicity against human SN12C cells assessed as cell growth at 0.01 uM after 48 hrs by sulforhodamine B assay; details: read-out: Activity
[29] = tested on: A549; assay: Cytotoxicity against human A549 cells assessed as cell growth at 100 nM after 48 hrs by sulforhodamine B assay; details: A549, 48 h, read-out: Activity; in short: as §3
[30] = tested on: HOP-92; assay: Cytotoxicity against human HOP92 cells assessed as cell growth at 10 uM after 48 hrs by sulforhodamine B assay; details: HOP-92, 48 h, read-out: Activity

COc1cc(C)cc(-c2c(-c3ccnc(-c4ccc(C(C)=O)cc4)c3)cnn2CC#N)c1
growth at 0.001 µM [1]: 104%
growth at 0.01 µM [2]: 102%
GI50 [3]: 1.43 µM
LC50 (concentration giving 50% net cell kill) [3]: 2.13 µM
TGI [3]: 3.87 µM
GI50 [4]: 2.59 µM
TGI [4]: 9.02 µM
CC50 [4]: > 100 µM
growth at 10 µM [5]: -10%
growth at 0.001 µM [6]: 81%
growth at 10 µM [7]: 62%
growth at 0.1 µM [8]: 83%
GI50 [9]: > 100 µM
TGI [9]: > 100 µM
CC50 [9]: > 100 µM
growth at 0.001 µM [10]: 109%
growth at 0.1 µM [11]: 89%
GI50 [12]: 3.14 µM
TGI [12]: > 100 µM
CC50 [12]: > 100 µM
growth at 10 µM [13]: 24%
growth at 10 µM [14]: 98.5%
growth at 1 µM [15]: 12%
growth at 0.01 µM [16]: 98%
growth at 10 µM [17]: 73.7%
growth at 0.001 µM [18]: 103%
growth at 10 µM [19]: -35%
GI50 [20]: 2.61 µM
TGI [20]: > 100 µM
CC50 [20]: > 100 µM
growth at 0.1 µM [21]: 92%
growth at 1 µM [22]: 23%
GI50 [23]: 1.97 µM
CC50 [23]: > 100 µM
growth at 10 µM [24]: 14%
growth at 0.01 µM [25]: 97%
growth at 0.1 µM [26]: 95%
growth at 10 µM [27]: 43%
growth at 0.01 µM [28]: 93%
growth at 0.1 µM [29]: 83%
growth at 10 µM [30]: -1%

Cc1cc(O)cc(-c2nn(CC#N)cc2-c2ccnc(-c3ccc(N(C)C)cc3)c2)c1
growth at 0.001 µM [1]: 103%
growth at 0.01 µM [2]: 95%
GI50 [3]: 1.63 µM
LC50 (concentration giving 50% net cell kill) [3]: 9.94 µM
TGI [3]: 4.02 µM
GI50 [4]: 3.71 µM
TGI [4]: 22.2 µM
CC50 [4]: > 100 µM
growth at 10 µM [5]: -57%
growth at 0.001 µM [6]: 100%
growth at 10 µM [7]: 38.1%
growth at 0.1 µM [8]: 94%
GI50 [9]: 1.49 µM
TGI [9]: 60.4 µM
CC50 [9]: > 100 µM
growth at 0.001 µM [10]: 109%
growth at 0.1 µM [11]: 91%
GI50 [12]: 3.55 µM
TGI [12]: 16.9 µM
CC50 [12]: 77.9 µM
growth at 10 µM [13]: -43%
growth at 10 µM [14]: 44%
growth at 1 µM [15]: 13%
growth at 0.01 µM [16]: 88%
growth at 10 µM [17]: 43.2%
growth at 0.001 µM [18]: 105%
growth at 10 µM [19]: -93%
GI50 [20]: 3.23 µM
TGI [20]: 32.5 µM
CC50 [20]: > 100 µM
growth at 0.1 µM [21]: 91%
growth at 1 µM [22]: 24%
GI50 [23]: 1.83 µM
TGI [23]: 4.76 µM
CC50 [23]: 20.4 µM
growth at 10 µM [24]: 7%
growth at 0.01 µM [25]: 76%
growth at 0.1 µM [26]: 102%
growth at 10 µM [27]: -19%
growth at 0.01 µM [28]: 90%
growth at 0.1 µM [29]: 95%
growth at 10 µM [30]: -12%
